Measured values gathered from unrelated publications.
Cell line: MDA-MB-231
Effect on: cell growth or viability

SMILES | technique | time | IC50
COc1cc([C@@H]2c3cc4c(cc3[C@@H](O[C@@H]3O[C@@H]5CO[C@@H](C)O[C@H]5[C@H](O)[C@H]3O)[C@H]3COC(=O)[C@H]23)OCO4)cc(OC)c1O | MTT | 48 h | 21.2 µM
COc1ccccc1-n1cc(CNC(=O)[C@@]2(C)[C@H](O)CC[C@@]3(C)[C@H]2CC[C@]2(C)[C@@H]3C(=O)C[C@@H]3[C@@H]4[C@@H](C)[C@H](C)CC[C@]4(C)CC[C@]32C)nn1 | MTT | 24 h | 71.2 µM
COc1cc([C@@H]2c3cc4c(cc3[C@@H](O[C@@H]3O[C@@H]5CO[C@@H](C)O[C@H]5[C@H](O)[C@H]3O)[C@H]3COC(=O)[C@H]23)OCO4)cc(OC)c1O | ATP luminescence | 48 h | 2.15 µM
Cc1ccc(S(=O)(=O)n2cc(/C=N/NC(=O)c3ccc(Br)cc3)c3ccccc32)cc1 | MTT | 48 h | 22.4 µM
CC(C)[C@@H]1NC(=O)[C@H](Cc2c[nH]cn2)NC1=O | SRB | – | > 15 µM
Cc1ccc(S(=O)(=O)n2cc(/C=N/NC(=O)c3cccc(Cl)c3)c3ccccc32)cc1 | MTT | 48 h | 25.1 µM
O=C1Nc2ccccc2/C1=N/N=C/c1cccc([N+](=O)[O-])c1 | MTT | 48 h | 21.1 µg/mL
CN1CCc2c(c3ccccc3n2Cc2ccc(C(=O)NO)cc2)C1 | CCK-8 | 48 h | 24.7 µM
CCCNC(=S)N/N=C/c1cccc2cc3ccccc3nc12 | MTT | 48 h | > 50 µM
CC(C)(C)c1cnc(CSc2cnc(NC(=O)C3CCN(C(=O)CCCCCCCN4Cc5cc6c(cc5C4)C(=O)N(C4CCC(=O)NC4=O)C6=O)CC3)s2)o1 (stereo not drawn) | MTT | – | 0.0796 µM
Nc1ccn([C@@H]2O[C@H](CO)[C@@H](O)C2(F)F)c(=O)n1 | MTT | 48 h | 4.07 µg/mL
COc1ccc(NC(=S)N/N=C/c2cccc3cc4ccccc4nc23)cc1 | MTT | 48 h | > 50 µM
Cc1cc(NS(=O)(=O)c2ccc(NC(=O)/C(C#N)=C/c3ccc(N4CCCC4)cc3)cc2)no1 | MTT | 48 h | 109 µM
Cc1ccc(S(=O)(=O)n2cc(/C=N/NC(=O)c3ccc(C(F)(F)F)cc3)c3ccccc32)cc1 | MTT | 48 h | 19.2 µM
CC(C)=CCc1ncc(/C=C2\NC(=O)[C@H](C(C)C)NC2=O)[nH]1 | SRB | – | > 15 µM
O=C(Nc1ccccc1)Nc1ccc(Oc2nc3ccccc3n3cnnc23)cc1 | MTT | 24 h | > 68 µM
COc1cccc2c1C(=O)c1c(O)c3c(c(O)c1C2=O)C[C@@](O)(C(=O)CO)C[C@@H]3O[C@H]1C[C@H](N)[C@H](O)[C@H](C)O1 | MTT | 24 h | 6.08 µM
C[C@H]1[C@H](C)CC[C@]2(C)CC[C@]3(C)C(=CC(=O)[C@@H]4[C@@]5(C)CC[C@@H](O)[C@](C)(C(=O)NCc6cn(-c7ccc(Cl)cc7)nn6)[C@@H]5CC[C@]43C)[C@H]12 | MTT | 24 h | 106 µM
